Reference: ChEMBL document CHEMBL3351978, “Optimization of 1,2,4-Triazolopyridines as Inhibitors of Human 11β-Hydroxysteroid Dehydrogenase Type 1 (11β-HSD-1)” (ACS Med Chem Lett, 2014)
Values after ≈ are worked out from the molar mass of the structure shown. Active and inactive are the calls of the source. The calls are words filed in the database; no cut-off is given here.

Tests used:
HEK293-EBNA = assay: Inhibition of cynomolgus monkey recombinant 11beta-HSD-1 expressed in HEK293 EBNA cells using [3H]-cortisone and NADPH by scintillation proximity assay; format: cell-based; conditions: Macaca fascicularis
[1] = Stability in mouse microsomes assessed as parent compound remaining after 30 mins; format: ADME, Microsome; conditions: read-out: Stability
[2] = AUC (0 to 8 hrs) in Balb/C mouse at 3.5 mg/kg, po; format: ADME, organism-based; parameters: time < 8 hr, dose 3.5 mg/kg, route oral; conditions: plasma
Method in brief: (§1)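 Male Balb/C mice were given a single oral dose of 3.5 mpk in 0.5% methocel/0.1% Tween-80 in water.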

[3] = Cmax in Balb/C mouse at 3.5 mg/kg, po; format: ADME, organism-based; parameters: dose 3.5 mg/kg, route oral; conditions: in vivo; method in brief: as §1
[4] = Stability in […] monkey microsomes assessed as parent compound remaining after 30 mins; format: ADME, Macaca fascicularis, Microsome; conditions: read-out: Stability
[5] = Solubility at pH 7.4; format: physicochemical; conditions: buffer
[6] = Tmax in Balb/C mouse at 3.5 mg/kg, po; format: ADME, organism-based; parameters: dose 3.5 mg/kg, route oral; conditions: in vivo; method in brief: as §1
[7] = Stability in human microsomes assessed as parent compound remaining after 30 mins; format: ADME, Microsome; conditions: read-out: Stability
[8] = Stability in rat microsomes assessed as parent compound remaining after 30 mins; format: ADME, Microsome; conditions: read-out: Stability

Row | SMILES | inhibition (HEK293-EBNA) | further results
1 | Cc1cccn2c(C3(c4ccc(Cl)cc4)CC3)nnc12 | Active | 
2 | CC(C)c1cccn2c(C3(c4ccc(Cl)cc4)CC3)nnc12 | Active | 
3 | Clc1ccc(C2(c3nnc4c(OCC5CC5)cccn34)CC2)cc1 | Active | 
4 | Clc1ccc(C2(c3nnc4c(OC5CCOCC5)cccn34)CC2)cc1 | Active | 
5 | Clc1ccc(C2(c3nnc4c(OC5CCCCC5)cccn34)CC2)cc1 | inactive | 
6 | Clc1ccc(C2(c3nnc4c(C5CC5)cccn34)CC2)cc1 | Active | remaining at 0.5 h [1]: 100%; AUC(0-t) at 8 h [2]: 5.6 µM·h; Cmax [3]: 2500 nM; remaining at 0.5 h [4]: 100%; solubility [5]: 76 µg/mL (≈ 245 µM); Tmax [6]: 1 h; remaining at 0.5 h [7]: 100%; remaining at 0.5 h [8]: 100%
7 | Clc1ccc(C2(c3nnc4c(OC5CCC5)cccn34)CC2)cc1 | Active | 
8 | Clc1ccc(C2(c3nnc4c(C5CCC5)cccn34)CC2)cc1 | Active | 
